The text below walks through data of ChEMBL document CHEMBL4017537, “Discovery of a Potent and Specific M. tuberculosis Leucyl-tRNA Synthetase Inhibitor: (S)-3-(Aminomethyl)-4-chloro-7-(2-hydroxyethoxy)benzo[c][1,2]oxaborol-1(3H)-ol (GSK656)” (J Med Chem, 2017).

The target of one assay is T1, Leucine--tRNA ligase (Mycobacterium tuberculosis (strain ATCC 25618 / H37Rv), UniProt P9WFV1).
T1 sequence (P9WFV1 whole entry): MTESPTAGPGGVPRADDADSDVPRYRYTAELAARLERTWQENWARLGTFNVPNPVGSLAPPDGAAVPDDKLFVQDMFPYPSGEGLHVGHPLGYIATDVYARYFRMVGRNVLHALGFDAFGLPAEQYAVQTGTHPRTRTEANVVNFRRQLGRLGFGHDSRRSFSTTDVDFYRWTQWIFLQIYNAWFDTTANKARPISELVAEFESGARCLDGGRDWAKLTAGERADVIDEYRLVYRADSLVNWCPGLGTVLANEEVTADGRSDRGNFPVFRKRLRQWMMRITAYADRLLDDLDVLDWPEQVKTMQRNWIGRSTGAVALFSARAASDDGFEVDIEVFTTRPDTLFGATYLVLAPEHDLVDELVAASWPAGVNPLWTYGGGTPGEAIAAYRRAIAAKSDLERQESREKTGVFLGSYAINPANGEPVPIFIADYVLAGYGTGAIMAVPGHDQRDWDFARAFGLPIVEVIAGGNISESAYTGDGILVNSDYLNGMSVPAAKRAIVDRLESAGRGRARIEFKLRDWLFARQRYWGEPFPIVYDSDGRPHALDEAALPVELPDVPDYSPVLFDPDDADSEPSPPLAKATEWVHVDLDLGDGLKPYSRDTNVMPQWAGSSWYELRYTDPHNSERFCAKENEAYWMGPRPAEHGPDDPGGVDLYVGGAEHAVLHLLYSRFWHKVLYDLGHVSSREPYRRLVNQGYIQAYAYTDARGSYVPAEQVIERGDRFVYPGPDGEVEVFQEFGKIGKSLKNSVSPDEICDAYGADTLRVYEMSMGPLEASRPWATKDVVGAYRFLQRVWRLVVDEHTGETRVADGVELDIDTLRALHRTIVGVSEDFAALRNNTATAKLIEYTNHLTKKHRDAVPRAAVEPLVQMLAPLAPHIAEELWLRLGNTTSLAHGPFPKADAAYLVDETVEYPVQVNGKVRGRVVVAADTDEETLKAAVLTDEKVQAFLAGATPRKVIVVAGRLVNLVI
The experiment in a line: Inhibition of Mycobacterium tuberculosis H37Rv N-terminal 6His-tagged LeuRS expressed in Escherichia coli BL21(DE3) assessed as L-[14C]leucine incorporation in to Escherichia coli tRNA after 20 mins by liquid scintillation counting analysis. An outline of the steps: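 N-terminal His6-tagged LeuRS expressed in E. coli BL21(DE3), codon-optimized. 50 mM HEPES-KOH pH 8.0, 30 mM MgCl2, 30 mM KCl, 13 μM L-[14C]leucine, 15 μM tRNA (E. coli total; brewer's yeast for human cytoplasmic enzyme), 0.02% BSA, 1 mM DTT, 30 °C. Inhibitor preincubated 20 min, started with 4 mM ATP, TCA-quenched after 7 min, filtered, scintillation counted; four-parameter logistic IC50.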

The subject of assay [1] is Mycobacterium tuberculosis. The experiment in a line: Antimicrobial activity against Mycobacterium tuberculosis H37Rv. It counts as functional.

SMILES strings stand for the structures. Values after ≈ are worked out from the molar mass of the structure shown.

Broadly, the IC50 is the concentration that inhibits the measured activity by half. What is called MIC is the lowest concentration that inhibits growth of the organism. Low values mean inhibition by little substance, high ones a need for much substance.

With `NCC1OB(O)c2c(OCCc3ccccc3)ccc(Cl)c21` (racemic), at Leucine--tRNA ligase, the IC50 was determined as 720 nM. The compound also had an MIC in assay [1] of 5 µM (≈ 1.59 µg/mL).

As for `CCCOc1cc(Br)c2c(c1)B(O)OC2CN` (racemic), the IC50 on Leucine--tRNA ligase was 370 nM. Further, 0.6 µM (≈ 0.18 µg/mL) was the least that counted as inhibitory in assay [1] (MIC).

As to `NCC1OB(O)c2c3c(cc(Br)c21)OCO3` (racemic), the IC50 on Leucine--tRNA ligase was 610 nM. Moreover, the MIC in assay [1] was greater than 5 µM.

Consider `CCOc1cc(Br)c2c(c1)B(O)OC2CN` (racemic), for which, on Leucine--tRNA ligase, the IC50 was 260 nM. 3.75 µM (≈ 1.07 µg/mL) was the least that counted as inhibitory in assay [1] (MIC).

Consider `NCC1OB(O)c2c(OCCc3ccccc3)ccc(Br)c21` (racemic), for which the IC50 on Leucine--tRNA ligase is 470 nM. In addition, the minimum inhibitory concentration (MIC) in assay [1] was greater than 5 µM.

`NC[C@H]1OB(O)c2c(OCCCO)ccc(Cl)c21`: the IC50 at Leucine--tRNA ligase is 470 nM. Also, the MIC in assay [1] is 0.14 µM (≈ 0.038 µg/mL).

Turning to `NCC1OB(O)c2c(OCCF)ccc(Br)c21` (racemic), at Leucine--tRNA ligase, the 50% inhibitory concentration (IC50) amounted to 260 nM. Also, in assay [1], the MIC stood at 0.2 µM (≈ 0.0608 µg/mL).

For the compound `CCCCOc1ccc(Cl)c2c1B(O)O[C@@H]2CN`, the IC50 on Leucine--tRNA ligase amounted to 270 nM. The compound further had an MIC in assay [1] of 0.6 µM (≈ 0.162 µg/mL).

Turning to `NCC1OB(O)c2c(OCC(F)F)ccc(Cl)c21` (racemic), the IC50 at Leucine--tRNA ligase is 290 nM. The compound further yielded an MIC in assay [1] of 0.3 µM (≈ 0.0832 µg/mL).

Turning to `NCC1OB(O)c2c(OCCF)ccc(Cl)c21` (racemic), on Leucine--tRNA ligase, the IC50 amounted to 76 nM. This compound also registered an MIC in assay [1] of 0.2 µM (≈ 0.0519 µg/mL).

In the case of `NC[C@H]1OB(O)c2c(OCCCO)ccc(Br)c21`, the IC50 at Leucine--tRNA ligase turned out to be 160 nM. The MIC in assay [1] came to 0.3 µM (≈ 0.0948 µg/mL).

On to `NCC1OB(O)c2c(OCc3ccccc3)ccc(Cl)c21` (racemic), for which the IC50 at Leucine--tRNA ligase stood at 320 nM. Also, inhibition of growth in assay [1] (MIC) required 5 µM (≈ 1.52 µg/mL).

As for `NCC1OB(O)c2c3c(cc(Cl)c21)OCO3` (racemic), the IC50 at Leucine--tRNA ligase worked out at 250 nM. In assay [1], the minimum inhibitory concentration (MIC) is greater than 5 µM.

In the case of `NC[C@@H]1OB(O)c2c(OCCO)ccc(Br)c21`, the IC50 on Leucine--tRNA ligase came out at 14200 nM. It took 10 µM (≈ 3.02 µg/mL) to inhibit growth in assay [1] (MIC).

In assay [1], `CCOc1cccc2c1B(O)O[C@@H]2CN` registered an MIC of 0.6 µM (≈ 0.124 µg/mL).

As for `CCCOc1ccc(Cl)c2c1B(O)O[C@@H]2CN`, the IC50 on Leucine--tRNA ligase is 310 nM. In assay [1], this compound came in with an MIC of 0.16 µM (≈ 0.0409 µg/mL).

Turning to `NCC1OB(O)c2cc(OCCCO)cc(Cl)c21` (racemic), the IC50 on Leucine--tRNA ligase was 440 nM. The compound further gave an MIC in assay [1] greater than 5 µM.

In the case of `NCC1OB(O)c2c3c(cc(Br)c21)OCCO3` (racemic), the IC50 at Leucine--tRNA ligase was found to be 92 nM. Also, the MIC in assay [1] was determined as 0.5 µM (≈ 0.15 µg/mL).

Consider `NCC1OB(O)c2c(OCCO)ccc(Cl)c21` (racemic), for which the IC50 at Leucine--tRNA ligase amounted to 240 nM. Also, 0.63 µM (≈ 0.162 µg/mL) was the least that counted as inhibitory in assay [1] (MIC).

With `NC[C@@H]1OB(O)c2c(OCCO)ccc(Cl)c21`, the IC50 at Leucine--tRNA ligase worked out at 10000 nM. Moreover, inhibition of growth in assay [1] (MIC) required 5 µM (≈ 1.29 µg/mL).

For the compound `NCC1OB(O)c2c(OCc3ccccc3)ccc(Br)c21` (racemic), at Leucine--tRNA ligase, the IC50 stood at 440 nM. This compound showed an MIC in assay [1] of 5 µM (≈ 1.74 µg/mL).

Turning to `NCC1OB(O)c2c3c(cc(Cl)c21)OCCO3` (racemic), on Leucine--tRNA ligase, the IC50 stood at 130 nM. Moreover, the MIC in assay [1] was 0.31 µM (≈ 0.0792 µg/mL).

On to `NCC1OB(O)c2cc(OCCO)cc(Cl)c21` (racemic), for which the IC50 at Leucine--tRNA ligase was found to be 1110 nM. In assay [1], this compound returned an MIC greater than 5 µM.

On to `CCCOc1ccc(Br)c2c1B(O)O[C@@H]2CN`, for which, at Leucine--tRNA ligase, the IC50 came to 240 nM. This compound came in with an MIC in assay [1] of 0.38 µM (≈ 0.114 µg/mL).

For the compound `NCC1OB(O)c2cc(OCCO)cc(Br)c21` (racemic), on Leucine--tRNA ligase, the IC50 amounted to 890 nM. The compound also registered an MIC in assay [1] greater than 5 µM.

On to `CCOc1cc(Cl)c2c(c1)B(O)OC2CN` (racemic), for which, on Leucine--tRNA ligase, the IC50 was found to be 630 nM. Further, in assay [1], the MIC was greater than 5 µM.

In assay [1], `CCOc1ccc(F)c2c1B(O)O[C@@H]2CN` yielded an MIC of 0.2 µM (≈ 0.045 µg/mL).

In the case of `NCC1OB(O)c2c(Oc3ccccc3)ccc(Cl)c21` (racemic), the IC50 on Leucine--tRNA ligase worked out at 340 nM. Moreover, the lowest concentration to inhibit growth in assay [1] (MIC) was 5 µM (≈ 1.45 µg/mL).

Turning to `NC[C@@H]1OB(O)c2c3c(cc(Cl)c21)OCCO3`, the IC50 at Leucine--tRNA ligase was found to be 12600 nM. Also, the MIC in assay [1] worked out at 80 µM (≈ 20.4 µg/mL).

For `NCC1OB(O)c2c(OCC(F)F)ccc(Br)c21` (racemic), the IC50 at Leucine--tRNA ligase came to 240 nM. In assay [1], this compound came in with an MIC of 0.31 µM (≈ 0.0998 µg/mL).

Take `NCC1OB(O)c2c(Oc3ccc(Br)cc3)ccc(Br)c21` (racemic): the IC50 at Leucine--tRNA ligase came to 690 nM. In addition, the MIC in assay [1] was greater than 5 µM.
